*1 amine or outer side, *2 acyl side, *3 side chain or, on linkers, in order; H or OH if unused. Where a SMILES comes first, the peptide text is derived from it. Bridges are numbered along the chain shown (N, C = ends). X1 = O=C([C@H](O)CS[*:2])[*:1]
How the values were obtained:
[1] = Oxytocic potency in rat uterus; assay type: functional
Method in brief: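 Isolated uterine horns from rats in natural estrus. The standard was given repeatedly until reproducible values were obtained. After the preparation was exposed to an analogue, several further doses of standard were needed before the standard's potency became consistent between analogue injections.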

[2] = tested on: Gallus gallus; experiment: Vasodepressor activity in conscious chicken; assay type: ADME, organism-based; conditions: in vivo
Method in brief: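 Vasodepressor assay run in conscious chickens.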

[3] = tested on: Rattus norvegicus; experiment: Antidiuretic activity in iv dosed rat; assay type: ADME, organism-based, Urine; conditions: in vivo
Method in brief: (§1)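 Pressor and antidiuretic assays run in anesthetized male rats.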

[4] = Ratio of oxytocic potency to antidiuretic activity in rat; parameters: species or system Urine
[5] = species on record: Rattus norvegicus; experiment: Vasopressor activity in rat; assay type: ADME, organism-based; conditions: in vivo; method in brief: as §1

SMILES	Activity [2] [U/mg]	Activity [3] [U/mg]	Activity [5] [U/mg]	Activity [1] [U/mg]	Ratio [4]
CC[C@H](C)[C@@H]1NC(=O)[C@H](Cc2ccc(O)cc2)NC(=O)[C@@H](N)CSSC[C@@H](C(=O)N2CCC[C@H]2C(=O)N[C@@H](CC(C)C)C(=O)NCC(N)=O)NC(=O)[C@H](CC(N)=O)NC(=O)[C@H]([C@@H](C)O)NC1=O (H-CYITNCPLG-NH2; disulfide 1-6)	1480	1.8	0.43	923	500
CC[C@H](C)[C@@H]1NC(=O)[C@H](Cc2ccc(O)cc2)NC(=O)[C@H](O)CSSC[C@@H](C(=O)N2CCC[C@H]2C(=O)N[C@@H](CC(C)C)C(=O)NCC(N)=O)NC(=O)[C@H](CC(N)=O)NC(=O)[C@H](CCC(N)=O)NC1=O (YIQNCPLG-NH2; linker N-5 via X1)	1778	16.6	14.7	1275	40
CC[C@H](C)[C@@H]1NC(=O)[C@H](Cc2ccc(O)cc2)NC(=O)[C@H](O)CSSC[C@@H](C(=O)NCC(=O)N[C@@H](CC(C)C)C(=O)NCC(N)=O)NC(=O)[C@H](CC(N)=O)NC(=O)[C@H]([C@@H](C)O)NC1=O (YITNCGLG-NH2; linker N-5 via X1)	50	0.048		337	7000
CC[C@H](C)[C@@H]1NC(=O)[C@H](Cc2ccc(O)cc2)NC(=O)[C@@H](N)CSSC[C@@H](C(=O)N2CCC[C@H]2C(=O)N[C@@H](CC(C)C)C(=O)NCC(N)=O)NC(=O)[C@H](CC(N)=O)NC(=O)[C@H](CCC(N)=O)NC1=O [OXYTOCIN]	507	2.7	3.1	546	200

Continued, in another order:

Activity [2] [U/mg]	Activity [3] [U/mg]	Activity [5] [U/mg]	SMILES	Activity [1] [U/mg]	Ratio [4]
224	0.01	0.3	CC[C@H](C)[C@@H]1NC(=O)[C@H](Cc2ccc(O)cc2)NC(=O)[C@@H](N)CSSC[C@@H](C(=O)NCC(=O)N[C@@H](CC(C)C)C(=O)NCC(N)=O)NC(=O)[C@H](CC(N)=O)NC(=O)[C@H](CCC(N)=O)NC1=O (H-CYIQNCGLG-NH2; disulfide 1-6)	65	6500
8.6	0.001		CC[C@H](C)[C@@H]1NC(=O)[C@H](Cc2ccc(O)cc2)NC(=O)[C@@H](N)CSSC[C@@H](C(=O)NCC(=O)N[C@@H](CC(C)C)C(=O)NCC(N)=O)NC(=O)[C@H](CC(N)=O)NC(=O)[C@H]([C@@H](C)O)NC1=O (H-CYITNCGLG-NH2; disulfide 1-6)	175	135000
